Two molecules from ChEMBL document CHEMBL4190262, “Tuning of β-glucosidase and α-galactosidase inhibition by generation and in situ screening of a library of pyrrolidine-triazole hybrid molecules” (Eur J Med Chem, 2017) can be followed below.

Each structure is given as a SMILES string. A value given as a limit tells only on which side of the number the result lay.

One experiment deals with Alpha-galactosidase (Coffea arabica, UniProt Q42656). The experiment in a line: Inhibition of coffee beans alpha-galactosidase using p-nitrophenyl glycopyranoside preincubated for 5 mins followed by substrate addition measured after 20 mins by visible absorption spectroscopic method. The gist of the method: (§1)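 IC50 determined only for compounds giving ≥80% inhibition at 1 mM, read from plots of % inhibition versus inhibitor concentration. p-Nitrophenyl glycopyranoside substrate (10 mM solution) at the enzyme's optimal pH, with 0.01–0.5 units/mL enzyme. 5 min rt preincubation with enzyme, then 20 min at 37 °C. Borate stop (pH 9.8), absorbance at 405 nm. Duplicates averaged.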
Sequence of Alpha-galactosidase (Q42656 whole entry): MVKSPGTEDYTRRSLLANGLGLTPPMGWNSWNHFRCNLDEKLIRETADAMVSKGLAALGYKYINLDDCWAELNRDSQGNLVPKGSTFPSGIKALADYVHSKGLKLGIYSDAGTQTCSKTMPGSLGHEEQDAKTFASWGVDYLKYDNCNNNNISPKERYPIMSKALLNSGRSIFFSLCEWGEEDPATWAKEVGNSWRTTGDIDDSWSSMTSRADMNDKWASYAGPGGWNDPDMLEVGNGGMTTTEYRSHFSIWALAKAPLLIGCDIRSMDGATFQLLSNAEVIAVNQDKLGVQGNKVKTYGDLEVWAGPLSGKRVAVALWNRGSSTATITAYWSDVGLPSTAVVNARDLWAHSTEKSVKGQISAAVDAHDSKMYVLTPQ

Experiment [1] can be described thus: Inhibition of bovine liver beta-glucosidase using p-nitrophenyl glycopyranoside preincubated for 5 mins followed by substrate addition measured after 20 mins by visible absorption spectroscopic method. Details: species or system Bos taurus. The gist of the method:
as §1

A further experiment concerns the target T1, Alpha-galactosidase A (Homo sapiens, UniProt P06280).
T1 sequence (P06280 whole entry): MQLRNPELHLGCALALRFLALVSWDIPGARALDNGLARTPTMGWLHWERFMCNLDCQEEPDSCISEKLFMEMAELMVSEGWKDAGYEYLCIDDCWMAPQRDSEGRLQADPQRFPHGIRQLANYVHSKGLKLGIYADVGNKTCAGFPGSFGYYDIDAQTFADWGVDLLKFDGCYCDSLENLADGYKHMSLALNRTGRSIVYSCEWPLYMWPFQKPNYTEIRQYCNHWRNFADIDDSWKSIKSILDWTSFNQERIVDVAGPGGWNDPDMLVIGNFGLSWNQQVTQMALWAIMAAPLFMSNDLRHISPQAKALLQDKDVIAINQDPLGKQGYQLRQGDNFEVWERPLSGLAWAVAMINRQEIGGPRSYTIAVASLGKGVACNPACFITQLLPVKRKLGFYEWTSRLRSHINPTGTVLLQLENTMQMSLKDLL
The experiment in a line: Inhibition of human lysosomal alpha-galactosidase A using 4-methylumbelliferyl-alpha-D-galactopyranoside as substrate preincubated for 45 mins followed by substrate addition measured after 30 mins by fluorescence spectroscopic method. The gist of the method: (§2)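 Enzyme in 100 mM McIlvaine buffer pH 5.2 with 0.25% sodium taurocholate and 0.1% Triton X-100, with inhibitor. Preincubated at 0 °C for 45 min, then started with 3 mM 4-methylumbelliferyl glycoside substrate solution and incubated 30 min at 37 °C. Stopped with 400 mM glycine-NaOH pH 10.6. 4-Methylumbelliferone fluorescence read at ex 362/em 450 nm.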

Experiment [2] is described as follows: Selectivity ratio of IC50 for human lysosomal alpha-galactosidase A to IC50 for coffee beans alpha-galactosidase.
The test system of the next experiment is Prunus dulcis. The experiment can be described thus: Inhibition of almond beta-glucosidase at 10 uM using p-nitrophenyl glycopyranoside preincubated for 5 mins followed by substrate addition measured after 20 mins by visible absorption spectroscopic method relative to control. The method in brief: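 Crude click-reaction products screened in situ. Azide (final 15 mM) was reacted with each alkyne using sodium ascorbate/CuSO4 in tBuOH–H2O for 24 h at rt, then diluted with water. Tested at 10 μM per well, assuming quantitative conversion, against almond β-glucosidase at pH 5, 37 °C. p-Nitrophenyl glycoside read-out at 405 nm.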

For the next experiment, the species on record is Bos taurus. The experiment can be described thus: Inhibition of bovine liver beta-glucosidase at 1 mM using p-nitrophenyl glycopyranoside preincubated for 5 mins followed by substrate addition measured after 20 mins by visible absorption spectroscopic method relative to control. The method in brief: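 Test compound at 1 mM in well. Mix: 0.01–0.5 units/mL enzyme plus 10 mM p-nitrophenyl glycopyranoside (aqueous solution), buffered to the enzyme's optimal pH. Enzyme and inhibitor preincubated 5 min at rt. Substrate then added and incubated 20 min at 37 °C. Stopped with sodium borate (pH 9.8). p-Nitrophenolate read at 405 nm. Duplicates averaged.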

Experiment [3] addresses T2, Alpha-galactosidase A (Homo sapiens) (UniProt P06280).
T2 sequence (whole entry): T1 sequence (P06280 whole entry)
The experiment in a line: Inhibition of human lysosomal alpha-galactosidase A at 1 mM using 4-methylumbelliferyl-alpha-D-galactopyranoside as substrate preincubated for 45 mins followed by substrate addition measured after 30 mins by fluorescence spectroscopic method relative to control. The gist of the method: as §2

For `O[C@@H]1[C@H](O)CN[C@@H]1Cn1cc(-c2ccccc2)nn1`, the half-maximal inhibitory concentration (IC50) – broadly, the concentration at which inhibition is half-maximal – on Alpha-galactosidase is 14 µM; in experiment [1], 240 µM; against Alpha-galactosidase A it was 171 µM. The Ratio IC50 in experiment [2] was 10.

Take `O[C@@H]1[C@H](O)CN[C@H]1Cn1cc(-c2ccccc2)nn1`: the results for the inhibition (in the experiment with Prunus dulcis; in the experiment listed under Bos taurus; in experiment [3]) were 72%, less than 50% and less than 50%, respectively.
